A short description of series [1]: Cytotoxicity against human CEM cells. It counts as cell-based. The conditions noted are these: CEM (CCRF-CEM) cells, read-out: TC50 (the source's name). In short, it runs like this: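 Uninfected CEM cells exposed to compound dilutions; TC50 is the concentration giving 50% inhibition of cell proliferation.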
Series [2] relates to Simian immunodeficiency virus. The experiment in a line: Antiviral activity against SIV in human CEM cells assessed as protection against virus-induced cytopathogenicity. Conditions: CCRF-CEM. It counts as functional, organism-based. In short, it runs like this:
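SIV syncytium assay: CEM174 cells at 2 × 10^5 cells/ml infected with 100 TCID50 SIV per well, given dilutions of compound; 5 days at 37 °C, 5% CO2, humidified air. Giant (syncytium) cell formation scored microscopically. EC50 = concentration protecting cells from SIV cytopathogenicity by 50%.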
(Damage to the host cells serves as the signal in cytopathic effect assays.)

A short description of series [3]: Selectivity index, ratio of TC50 for human CEM cells to EC50 for SIV in human CEM cells.
In the next series the test system is Nucleic Acid. The experiment in a line: Inhibition of HIV1 Tat-TAR RNA interaction-mediated transactivation in human 293T cells assessed as CAT gene expression at 30 uM after 24 hrs by ELISA; values are per cent of control. The conditions noted are these: Human immunodeficiency virus 1.

As to `O=C(NCCO)c1cn(CCO)c2ccccc2c1=O`, the CC50 in series [1] was more than 100 µM. Further, in series [2], the concentration giving a half-maximal response (EC50) stood at 7.3 µM. Also, the Ratio in series [3] is more than 13.

For `O=C(NCCO)c1cn(Cc2ccc(F)cc2)c2ccccc2c1=O`, the CC50 in series [1] was more than 100 µM. Further, the EC50 in series [2] came out at 6.9 µM. For the same compound, in series [3], the Ratio is more than 14.

For `COC(=O)[C@H](CO)NC(=O)c1cnc2c(C)cccc2c1Cl`, in series [1], the CC50 was more than 100 µM. Moreover, in series [2], the EC50 was 2.8 µM. For the same compound, in series [3], the Ratio is given as more than 36.

Consider `COC(=O)[C@H](CO)NC(=O)c1cnc2c(Cl)cccc2c1Cl`, for which the CC50 in series [1] is more than 100 µM. Moreover, in series [2], the 50% effective concentration (EC50) came out at 6.7 µM. Also, the Ratio in series [3] was more than 15.

In the case of `COC(=O)CNC(=O)c1cnc2ccccc2c1Cl`, the CC50 in series [1] was more than 100 µM. For the same compound, in the series on Nucleic Acid, the level, % of control worked out at 79%. Besides, the half-maximal effective concentration (EC50) in series [2] was 5.4 µM. The Ratio in series [3] is given as more than 18.

For `COC(=O)[C@@H](NC(=O)c1cnc2ccccc2c1Cl)C(C)C`, the CC50 in series [1] came out at 17.6 µM. In series [2], the half-maximal effective concentration (EC50) turned out to be 5.6 µM. Also, the Ratio in series [3] is 3.1.

Turning to `O=C(NCCO)c1cn(Cc2ccccc2)c2ccccc2c1=O`, in series [1], the CC50 is more than 100 µM. For the same compound, the level, % of control in the series on Nucleic Acid turned out to be 63.9%. Besides, in series [2], the EC50 came out at 6 µM. Further, in series [3], the Ratio is listed as more than 16.

Regarding `O=C(NCCCO)c1cnc2ccccc2c1Cl`, in series [1], the CC50 was more than 100 µM. For the same compound, the EC50 in series [2] came to 6.6 µM. For the same compound, the Ratio in series [3] is listed as more than 15.

With `O=C(N[C@H](CO)Cc1ccccc1)c1cnc2ccccc2c1Cl`, in series [1], the CC50 is more than 100 µM. Moreover, the EC50 in series [2] turned out to be 4 µM. For the same compound, the Ratio in series [3] was more than 25.

Regarding `COC(=O)[C@H](CO)NC(=O)c1cnc2ccccc2c1Cl`, in series [1], the CC50 was more than 100 µM. The level, % of control in the series with Nucleic Acid was 59.6%. Also, in series [2], the EC50 stood at 1.1 µM. For the same compound, the Ratio in series [3] is given as more than 90.

With `O=C(NCCO)c1c[nH]c2ccccc2c1=O`, the CC50 in series [1] was more than 100 µM. Moreover, the EC50 in series [2] turned out to be 3.7 µM. The Ratio in series [3] was more than 27.

Turning to `COC(=O)[C@H](CO)NC(=O)c1cnc2ccc(F)cc2c1Cl`, the CC50 in series [1] was more than 100 µM. Moreover, the concentration for a half-maximal effect (EC50) in series [2] turned out to be 5.8 µM. Further, the Ratio in series [3] is listed as more than 17.

On to `COC(=O)[C@@H](NC(=O)c1cnc2ccccc2c1Cl)[C@@H](C)O`, for which the CC50 in series [1] is more than 100 µM. Moreover, the level, % of control in the series with Nucleic Acid is 82.4%. In addition, the EC50 in series [2] was 7 µM. In series [3], the Ratio is reported as more than 14.

Consider `Cn1cc(C(=O)NCCO)c(=O)c2ccccc21`, for which the CC50 in series [1] is more than 100 µM. Besides, in the series with Nucleic Acid, the level, % of control was determined as 44.2%. Further, the EC50 in series [2] was 8.7 µM. Also, the Ratio in series [3] is recorded as more than 11.

For `CC(C)C[C@@H](CO)NC(=O)c1cnc2ccccc2c1Cl`, the CC50 in series [1] was more than 100 µM. For the same compound, the level, % of control with Nucleic Acid turned out to be 71.9%. In addition, the EC50 in series [2] was 7.9 µM. In series [3], the Ratio was more than 12.

Regarding `COC(=O)[C@H](CO)NC(=O)c1cnc2cc(C)ccc2c1Cl`, the CC50 in series [1] is 59.6 µM. For the same compound, the level, % of control in the series on Nucleic Acid came to 53.3%. In addition, in series [2], the EC50 stood at 4.7 µM. For the same compound, in series [3], the Ratio turned out to be 13.

Consider `COC(=O)[C@H](C)NC(=O)c1cnc2ccccc2c1Cl`, for which the CC50 in series [1] came out at 81.3 µM. Further, the EC50 in series [2] stood at 5.7 µM. Further, in series [3], the Ratio amounted to 14.

Turning to `COC(=O)[C@H](CO)NC(=O)c1cnc2ccc(Cl)cc2c1Cl`, the CC50 in series [1] is more than 100 µM. Also, the EC50 in series [2] came out at 12 µM. Further, the Ratio in series [3] is given as more than 8.3.

With `C[C@@H](CO)NC(=O)c1cnc2ccccc2c1Cl`, the CC50 in series [1] was more than 100 µM. The 50% effective concentration (EC50) in series [2] came out at 7 µM. Besides, the Ratio in series [3] is more than 14.

Take `COC(=O)[C@H](CSC)NC(=O)c1cnc2ccccc2c1Cl`: in series [1], the CC50 was determined as 68.4 µM. The EC50 in series [2] came out at 2.9 µM. Besides, the Ratio in series [3] came to 22.

On to `COC(=O)C[C@H](NC(=O)c1cnc2ccccc2c1Cl)C(=O)OC`, for which the level, % of control in the series with Nucleic Acid stood at 58.7%.

Regarding `COC(=O)[C@H](Cc1ccccc1)NC(=O)c1cnc2ccccc2c1Cl`, the CC50 in series [1] was more than 100 µM. Further, the EC50 in series [2] amounted to 7.9 µM. The Ratio in series [3] is on record as more than 13.

On to `COC(=O)[C@H](CC(C)C)NC(=O)c1cnc2ccccc2c1Cl`, for which, in series [1], the CC50 is 49.1 µM. For the same compound, in series [2], the concentration for a half-maximal effect (EC50) was 9.4 µM. In addition, in series [3], the Ratio was determined as 5.2.

As for `O=C(NCCO)c1cnc2ccccc2c1Cl`, in series [1], the CC50 is more than 100 µM. The concentration giving a half-maximal response (EC50) in series [2] was 2.7 µM. Moreover, in series [3], the Ratio is recorded as more than 37.

Regarding `COC(=O)[C@H](CO)NC(=O)c1cnc2cc(Cl)ccc2c1Cl`, the CC50 in series [1] is more than 100 µM. Besides, the EC50 in series [2] is 8.2 µM. Also, the Ratio in series [3] was more than 12.

Consider `O=C(NCCO)c1c[nH]c2ccc(Cl)cc2c1=O`, for which the CC50 in series [1] is more than 100 µM. The EC50 in series [2] is 5.1 µM. Also, the Ratio in series [3] is more than 19.

`CCOC(=O)[C@H](CO)NC(=O)c1cnc2ccccc2c1Cl`: the CC50 in series [1] is more than 100 µM. For the same compound, the EC50 in series [2] came to 4.7 µM. Moreover, in series [3], the Ratio was more than 21.

For `COC(=O)[C@H](Cc1c[nH]c2ccccc12)NC(=O)c1cnc2ccccc2c1Cl`, the CC50 in series [1] was more than 100 µM. Also, the EC50 in series [2] was 10 µM. In addition, the Ratio in series [3] is given as more than 19.

As to `O=C(NCCO)c1c[nH]c2ccc(Oc3ccccc3)cc2c1=O`, the CC50 in series [1] was more than 100 µM. In series [2], the EC50 was 4.9 µM. Further, the Ratio in series [3] is reported as more than 20.

Take `CC[C@H](C)[C@H](NC(=O)c1cnc2ccccc2c1Cl)C(=O)OC`: the CC50 in series [1] came out at 23.3 µM. Moreover, the concentration giving a half-maximal response (EC50) in series [2] amounted to 1.3 µM. The Ratio in series [3] stood at 17.

On to `COC(=O)[C@H](CO)NC(=O)c1cnc2ccc(C)cc2c1Cl`, for which the CC50 in series [1] was more than 100 µM. Also, the EC50 in series [2] was 11.6 µM. In addition, in series [3], the Ratio is more than 8.6.

With `COC(=O)[C@@H](NC(=O)c1cnc2cc(C)ccc2c1Cl)[C@@H](C)O`, the CC50 in series [1] was more than 100 µM. Moreover, the level, % of control in the series on Nucleic Acid is 92.7%. In addition, the concentration giving a half-maximal response (EC50) in series [2] was found to be 13 µM. The Ratio in series [3] is reported as more than 14.

Take `COC(=O)[C@H](CO)NC(=O)c1cnc2c(F)cc(F)cc2c1Cl`: the CC50 in series [1] is more than 100 µM. In addition, in series [2], the concentration giving a half-maximal response (EC50) was 8.8 µM. The Ratio in series [3] is more than 11.

The term EC50 denotes the concentration that produces a half-maximal response.

Source of the values: ChEMBL document CHEMBL1152759, “Design, synthesis, and biological evaluation of novel quinoline derivatives as HIV-1 Tat-TAR interaction inhibitors” (Bioorg Med Chem, 2009).
